Activity calls are given as the source filed them.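 Rule for the calls, unless noted: active = viability at or under a set limit in both replicates, limit being median viability minus 3 SD (cut at about 48% in these data, passing the limit was not always enough); inconclusive = at or under the limit in just one replicate; inactive = at or above the limit in both replicates.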
How the values were obtained:
[1] = reduced viability of SK-BR-3 breast cancer cells – cell-based, 24 h, human, pilot screen (AID 572;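 active = viability at or below 10% of carrier control in both of two separate runs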;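 note: compound exposure lasted between 18 and 24 h rather than exactly 24 h; 100% = carrier-treated control wells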); conditions: SK-BR-3 viability, CellTiter-Glo luminescence, at 10 µM, stronger effect = lower value
[2] = HUVEC growth inhibition – cell-based, human, primary screen (AID 575;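 active = viability at or below 30% in both replicate assays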;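 note: 100% = median of untreated cell wells with 0.1% DMSO on each plate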); conditions: HUVEC proliferation, CellTiter-Glo luminescence, 72 h; at 10 µM; stronger effect = lower value
Summary of the method: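 Material: primary human umbilical vein endothelial cells / Schedule: 72 h exposure, 37 °C, 5% CO2, 30 min RT equilibration / Signal: ATP-based CellTiter-Glo luminescent read / Read-out basis: percent of median DMSO-control luminescence / Control set: 32 DMSO-only cell-control wells (high), 32 MePR drug-control wells (low) per plate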

[3] = H69AR cell proliferation blockers – human, duplicate replicates, primary screen (AID 580); conditions: H69AR lung tumor cells viability, ATP luminescence, 72 h; at 10 µM; stronger effect = lower value;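 note: 100% = mean luminescence of untreated wells and 0% = no signal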
[4] = MRP1 drug-resistance reversers in H69AR cells – cell-based, doxorubicin co-treatment, pilot screen (AID 601;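 active = viability loss from added drug above about 55%, and viability with drug at most 40%, in both replicates, limit read from the data, passing the limit was not always enough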); conditions: CellTiter-Glo, 72 h, at 10 µM; for differential viability (reversal): stronger effect = higher value
[5] = yeast transport mutant growth inhibition pilot in 384-well plates, post-Golgi transport modulator project (AID 636; in the data active = inhibition above about 31%); conditions: absorbance 615 nm, about 18 h, stronger effect = higher value
[6] = growth suppression of yeast trafficking mutant, preliminary HTS, modulators of trafficking downstream of Golgi apparatus project, 1536-format plate, OD 615 nm (AID 637; in the data active = inhibition above about 30%); conditions: yeast transport mutant growth, absorbance 615 nm, 18 h; stronger effect = higher value
[7] = H69AR cells + 2 uM doxorubicin, measured here: viability with 2 uM doxorubicin, stronger effect = lower value
[8] = H69AR cells, compound alone cytotoxicity

Compound	viability [1]	viability [2]	viability [3]	differential viability (reversal) ([4]; H69AR cells + 2 uM doxorubicin)	viability [4, 7]	viability [4, 8]	inhibition [5]	inhibition [6]
O=C(O)C1CCCN1C(=O)c1cccs1 (stereo not drawn)	114% (inactive)	88.3% (inactive)	103% (inactive)	3.11% (inactive)	100%	103%	3.15% (inactive)	-2.58% (inactive)
Cn1c(=O)cc(OCCCC(=O)N2CCCCC2)c2ccccc21	98% (inactive)	87.5% (inactive)	91.5% (inactive)	12% (inactive)	79.5%	91.5%	-1.82% (inactive)	0.98% (inactive)
FC(F)Oc1cccc2cccnc12	89% (inactive)	111% (inactive)	94% (inactive)	9.04% (inactive)	84.9%	94%	-3.33% (inactive)	-0.55% (inactive)
COc1ccc(CNc2oc(-c3cccc4ccccc34)nc2C#N)cc1	85% (inactive)	95.5% (inactive)	96.9% (inactive)	-4.35% (inactive)	101%	96.9%	-4.93% (inactive)	-0.18% (inactive)
CC(C)CN(C(=O)c1ccc(=O)n(C)n1)c1nc2ccccc2s1	94% (inactive)	107% (inactive)	90.2% (inactive)	4.96% (inactive)	85.2%	90.2%	-1.08% (inactive)	1.09% (inactive)
Cc1nc2sccn2c(=O)c1CCN1CCC(=C(c2ccc(F)cc2)c2ccc(F)cc2)CC1	111% (inactive)	11.5% (active)	85.7% (inactive)	-2.19% (inactive)	87.8%	85.7%	1.04% (inactive)	6.17% (inactive)
COc1ccc(OC)c(N(CC(=O)Nc2cccnc2)S(=O)(=O)c2ccc(OC)c(OC)c2)c1	112% (inactive)	91% (inactive)	83.7% (inactive)	-2.03% (inactive)	85.7%	83.7%	-6.58% (inactive)	0.91% (inactive)
Cc1ccc(NC(=O)CN(C)S(=O)(=O)c2cccc3nsnc23)cc1Cl	103% (inactive)	83.3% (inactive)	84.5% (inactive)	-7.79% (inactive)	92.2%	84.5%	1.76% (inactive)	-3.09% (inactive)
Cc1ccc(S(=O)(=O)N2CCN(C(=O)CSC3CCCC3)CC2)c(C)c1	74% (inactive)	87.4% (inactive)	81.6% (inactive)	-7.29% (inactive)	88.8%	81.6%	-9.59% (inactive)	-5.32% (inactive)
N=c1nc(N2CCCCC2)cc(N)n1O	96% (inactive)	89.3% (inactive)	99.8% (inactive)	7.85% (inactive)	92%	99.8%	-1.17% (inactive)	-1.83% (inactive)
CCCC(=O)Nc1c2c(nn1-c1ccc(OC)cc1)CS(=O)C2 (stereo not drawn)	103% (inactive)	109% (inactive)	102% (inactive)	9.39% (inactive)	92.8%	102%	-2.73% (inactive)	6.07% (inactive)
CCc1nc(SCC(=O)NCc2ccco2)c2c3c(sc2n1)CCCC3	97% (inactive)	78.8% (inactive)	67.8% (inactive)	-9.31% (inactive)	77.1%	67.8%	-3.12% (inactive)	-3.44% (inactive)
O=c1c2cc3ccccc3n2cnn1Cc1ccccc1F	100% (inactive)	57.9% (inactive)	11.3% (active)	-36.1% (inactive)	47.4%	11.3%	-1.95% (inactive)	2.3% (inactive)
Cc1cc(N2C(=O)CC(N3CCN(c4ccc(C(=O)c5cccs5)cc4)CC3)C2=O)no1 (stereo not drawn)	96% (inactive)	87.4% (inactive)	87.6% (inactive)	-4.99% (inactive)	92.6%	87.6%	-3.42% (inactive)	13.6% (inactive)
Cc1ccc(CNc2cc(-c3nn4c(C)nnc4s3)ccc2C)s1	88% (inactive)	45.1% (inactive)	58.8% (inactive)	18.3% (inactive)	40.5%	58.8%	-2.6% (inactive)	12.3% (inactive)
COc1ccc(-n2ncc3c(NCc4cccs4)ncnc32)cc1	120% (inactive)	90.5% (inactive)	73.3% (inactive)	17.6% (inactive)	55.8%	73.3%	-6.71% (inactive)	-1.64% (inactive)
COCc1[nH]nc2c1C(c1cc(OC)c(O)c(OC)c1)C(C#N)=C(N)O2 (stereo not drawn)	98% (inactive)	102% (inactive)	93% (inactive)	-2% (inactive)	95%	93%	-10.3% (inactive)	4.03% (inactive)
Cc1cccc(N2CCN(C(=O)C3CCCN(S(=O)(=O)c4c(C)noc4C)C3)CC2)c1C (stereo not drawn)	78% (inactive)	53.1% (inactive)	81.9% (inactive)	2.14% (inactive)	79.7%	81.9%	-3.21% (inactive)	0.83% (inactive)
Cc1nc2c(-c3ccccc3)c(C)[nH]n2c(=O)c1Cl	93% (inactive)	72.7% (inactive)	77.5% (inactive)	-19.2% (inactive)	96.8%	77.5%	-0.55% (inactive)	11.8% (inactive)
Cc1cc(C)nc(NC2=NCC(=O)N2c2ccc(Cl)cc2)n1	99% (inactive)	117% (inactive)	97.1% (inactive)	1.69% (inactive)	95.4%	97.1%	-7.03% (inactive)	0.55% (inactive)
O=C(C1CCN(C2CC(=O)N(c3ccc(F)cc3)C2=O)CC1)N1CCOCC1 (stereo not drawn)	106% (inactive)	105% (inactive)	101% (inactive)	4.69% (inactive)	96.2%	101%	-1.43% (inactive)	4.43% (inactive)
Cc1ccc2c(c1)C(N1CCCC1=O)CC(c1ccco1)N2 (stereo not drawn)	108% (inactive)	74.7% (inactive)	68.7% (inactive)	2.15% (inactive)	66.6%	68.7%	-5.6% (inactive)	-6.51% (inactive)
O=C(NC1CCCC1)C(c1cccs1)N(Cc1ccco1)C(=O)Cn1nnc(-c2cccs2)n1 (stereo not drawn)	71% (inactive)	87.3% (inactive)	92.8% (inactive)	-1.47% (inactive)	94.3%	92.8%	-8.22% (inactive)	-0.48% (inactive)

Compound	viability [1]	viability [2]	viability [3]	differential viability (reversal) ([4]; H69AR cells + 2 uM doxorubicin)	viability [4, 7]	viability [4, 8]	inhibition [5]	inhibition [6]
CCCN1Cc2cccc(C(=O)NCc3cccs3)c2C1=O	86% (inactive)	111% (inactive)	90.6% (inactive)	-0.255% (inactive)	90.8%	90.6%	-6% (inactive)	-1.45% (inactive)
CCc1[nH]nc2c1C1(CCN(C(=O)OCc3ccccc3)CC1)C(C#N)=C(N)O2	112% (inactive)	85.6% (inactive)	85.2% (inactive)	-0.55% (inactive)	85.8%	85.2%	-8.9% (inactive)	2.1% (inactive)
CCOC(=O)C1=C(C)NC(C)=C(C(=O)OC)C1c1cccc(Cl)c1Cl (stereo not drawn)	86% (inactive)	11.2% (active)	72% (inactive)	4.92% (inactive)	67.1%	72%	11.3% (inactive)	13.2% (inactive)
CCOCCCNC(=O)C1CCC(CNS(=O)(=O)c2cccc3nsnc23)CC1 (stereo not drawn)	102% (inactive)	84.6% (inactive)	88.3% (inactive)	-5.31% (inactive)	93.6%	88.3%	0% (inactive)	-4.92% (inactive)
COc1ccc(C(=O)NCCc2nnc(SCc3nc4ccccc4c(=O)[nH]3)n2C)cc1	101% (inactive)	67.3% (inactive)	83.4% (inactive)	9.63% (inactive)	73.8%	83.4%	-5.89% (inactive)	2.42% (inactive)
Cc1cc(C)nc(N2CCC(C(=O)Nc3ccc(Oc4ccccc4)cc3)CC2)n1	67% (inactive)	105% (inactive)	88.9% (inactive)	0.65% (inactive)	88.2%	88.9%	-8.36% (inactive)	1.09% (inactive)
COc1ccc2cc(C#N)c(N3CCN(Cc4nnnn4CCC(C)C)CC3)nc2c1	89% (inactive)	64.5% (inactive)	79.4% (inactive)	8.18% (inactive)	71.2%	79.4%	-2.93% (inactive)	2.73% (inactive)
COc1ccc(S(=O)(=O)N2CCCC(C(=O)NCc3ccccn3)C2)cc1 (stereo not drawn)	146% (inactive)	96.8% (inactive)	95.5% (inactive)	3.92% (inactive)	91.6%	95.5%	-1.43% (inactive)	-0.66% (inactive)
O=C(CN1CCN(c2ccccn2)CC1)N1c2ccccc2CCc2ccccc21	95% (inactive)	88.1% (inactive)	107% (inactive)	-0.175% (inactive)	108%	107%	-6.08% (inactive)	-0.55% (inactive)
CC(O)c1cc2c(cc1NC(=O)c1cnn3c1NC(c1ccco1)CC3C(F)(F)F)OCO2 (stereo not drawn)	93% (inactive)	97.2% (inactive)	86.3% (inactive)	0.405% (inactive)	85.9%	86.3%	0.65% (inactive)	-1.97% (inactive)
O=C(CCn1c(=O)sc2ccccc21)NCc1ccc2c(c1)OCO2	75% (inactive)	111% (inactive)	99.9% (inactive)	8.43% (inactive)	91.5%	99.9%	-0.81% (inactive)	-2.91% (inactive)
Cc1cc(C(F)(F)F)nc(NCc2cccnc2)n1	97% (inactive)	96.4% (inactive)	92.5% (inactive)	9.55% (inactive)	82.9%	92.5%	-1.04% (inactive)	-1.97% (inactive)
CC(COc1ccccc1)N(CCCl)Cc1ccccc1 (stereo not drawn)	107% (inactive)	78.2% (inactive)	56.1% (inactive)	9.34% (inactive)	46.7%	56.1%	-0.65% (inactive)	-3.33% (inactive)
CCOC(=O)N1CCC(NC(=O)C2CCC(Cn3c(=O)[nH]c4ccccc4c3=O)CC2)CC1 (stereo not drawn)	134% (inactive)	64.8% (inactive)	16.8% (active)	-7.75% (inactive)	24.6%	16.8%	-5.71% (inactive)	0.66% (inactive)
Cc1cccc(NC(=O)c2ccc(S(=O)(=O)N(C)C)cc2)n1	112% (inactive)	96.1% (inactive)	94.2% (inactive)	2.72% (inactive)	91.4%	94.2%	-0.8% (inactive)	2.73% (inactive)
CCOc1ccccc1NC(=O)CN(C)S(=O)(=O)c1cccc2nsnc12	104% (inactive)	91.1% (inactive)	84% (inactive)	-1.12% (inactive)	85.1%	84%	-6.76% (inactive)	0.73% (inactive)
O=C(NC1=NCCS1)c1ccc2c(c1)C(=O)N(Cc1ccco1)C2=O	85% (inactive)	94% (inactive)	93.6% (inactive)	1.83% (inactive)	91.8%	93.6%	-7.26% (inactive)	4.73% (inactive)
c1ccc2c(SCc3cn4cccnc4n3)ncnc2c1	108% (inactive)	99.9% (inactive)	88.4% (inactive)	10.4% (inactive)	78%	88.4%	-4.8% (inactive)	-3.82% (inactive)
COCCn1c(Sc2nc(C)cs2)nc2c1c(=O)[nH]c(=O)n2C	85% (inactive)	106% (inactive)	101% (inactive)	4.51% (inactive)	96.6%	101%	-5.07% (inactive)	3.45% (inactive)
Cc1cccc(N(C)C(=S)Oc2ccc3ccccc3c2)c1	89% (inactive)	109% (inactive)	97.1% (inactive)	13% (inactive)	84.1%	97.1%	0.26% (inactive)	1.83% (inactive)
CCCc1nc(NCc2ccncc2)c2nnn(Cc3ccccc3F)c2n1	99% (inactive)	107% (inactive)	54.5% (inactive)	8.61% (inactive)	45.9%	54.5%	-1.37% (inactive)	-3.39% (inactive)
C=CCn1c(SCC(=O)NCC2CCCO2)nc2scc(-c3ccco3)c2c1=O (stereo not drawn)	112% (inactive)	88.2% (inactive)	92.9% (inactive)	-1.34% (inactive)	94.2%	92.9%	-3.84% (inactive)	2.58% (inactive)
O=S(=O)(c1ccc2c(c1)OCCO2)N1CCN(Cc2ccc3c(c2)OCO3)CC1	112% (inactive)	105% (inactive)	88.4% (inactive)	-6.71% (inactive)	95.1%	88.4%	-3.24% (inactive)	1.09% (inactive)
